Eleven molecules from ChEMBL document CHEMBL1147254, “New bioactive polyphenols from Theobroma grandiflorum ("cupuaçu")” (J Nat Prod, 2003) can be followed below.

Assay [1] concerns Radical scavenging activity. As to the kind of experiment: Antioxidant activity assessed as DPPH radical scavenging activity after 30 mins. It counts as functional. A digest of the protocol: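 Test samples in DMSO were mixed with a 300 µM ethanolic DPPH solution and incubated at 37 °C.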
The test system of the next assay is HCT-116. As to the kind of experiment: Cytotoxicity against human HCT116 cells after 72 hrs by MTT assay. It counts as functional, cell-based. The conditions noted are these: HCT-116, 72 h. A digest of the protocol:
(§1)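 About 30 000 cells per well were seeded in 96-well plates, and the medium was replaced once cultures reached 40% confluence.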

The test system of another assay is SW480. As to the kind of experiment: Cytotoxicity against human SW480 cells after 72 hrs by MTT assay. It counts as functional, cell-based. The note with it: SW480, 72 h. Summed up: as §1

Regarding `COC(=O)[C@H]1O[C@@H](Oc2c(-c3ccc(O)c(O)c3)oc3cc(O)cc(O)c3c2=O)[C@H](O)[C@@H](O)[C@@H]1O`, in assay [1], the IC50 stood at 41.6 µM.
For `O=C(O)[C@H]1O[C@@H](Oc2c(O)cc(O)c3c(=O)cc(-c4ccc(O)cc4)oc23)[C@H](O)[C@@H](O)[C@@H]1O`, the IC50 in assay [1] worked out at 68.1 µM.
For `O=C(O)[C@H]1O[C@@H](Oc2c(O)cc(O)c3c(=O)cc(-c4ccc(O)cc4)oc23)[C@H](O)[C@@H](OS(=O)(=O)O)[C@@H]1O` [THEOGRANDIN I], the 50% inhibitory concentration (IC50) in assay [1] was found to be 341 µM; with HCT-116 it was 205 µM; in the assay with SW480, 164 µM.
Regarding `Oc1cc(O)c2c(c1)O[C@H](c1ccc(O)c(O)c1)[C@@H](O)C2` [CIANIDANOL], the IC50 in assay [1] is 49 µM.
With `COC(=O)[C@H]1O[C@@H](Oc2c(O)cc(O)c3c(=O)cc(-c4ccc(O)cc4)oc23)[C@H](O)[C@@H](O)[C@@H]1O`, the 50% inhibitory concentration (IC50) in assay [1] stood at 69.2 µM.
Consider `O=C(O)[C@H]1O[C@@H](Oc2c(O)cc(O)c3c(=O)cc(-c4ccc(O)c(O)c4)oc23)[C@H](O)[C@@H](OS(=O)(=O)O)[C@@H]1O` [THEOGRANDIN II], for which the IC50 in assay [1] came to 120 µM; with HCT-116 it was 143 µM; with SW480, 125 µM.
As to `O=c1c(O)c(-c2ccc(O)c(O)c2)oc2cc(O)cc(O)c12` [QUERCETIN], in assay [1], the IC50 is 39.7 µM.
Same read-out and setting: for `O=c1c(O)c(-c2ccc(O)cc2)oc2cc(O)cc(O)c12` [KAEMPFEROL] the value was 89.7 µM.
Regarding `Oc1cc(O)c2c(c1)O[C@H](c1ccc(O)c(O)c1)[C@H](O)C2` [(-)-EPICATECHIN], the 50% inhibitory concentration (IC50) in assay [1] is 49 µM.
On the same count and under the same terms, for `O=C(O)[C@H]1O[C@@H](Oc2c(-c3ccc(O)c(O)c3)oc3cc(O)cc(O)c3c2=O)[C@H](O)[C@@H](O)[C@@H]1O` [QUERCETIN GLUCURONIDE] the value was 44.4 µM.
Same read-out and setting: for `O=C(O)[C@H]1O[C@@H](Oc2c(O)cc(O)c3c(=O)cc(-c4ccc(O)c(O)c4)oc23)[C@H](O)[C@@H](O)[C@@H]1O` the value was 58.2 µM.
